From ChEMBL document CHEMBL4393681, “The identification of naturally occurring labdane diterpenoid calcaratarin D as a potential anti-inflammatory agent” (Eur J Med Chem, 2019)
Active and inactive are the calls of the source. The calls are words filed in the database; no cut-off is given here.

Legend:
[1] = biological target: Mitogen-activated protein kinase 1 and 3 (ERK2 and ERK1) (Mus musculus) (UniProt P63085+Q63844); test: Inhibition of LPS-stimulated ERK1/2 phosphorylation in mouse RAW264.7 cells at 5 to 20 uM pretreated for 1 hr followed by LPS stimulation and measured after 4 hrs by Western blot analysis; assay type: cell-based
In short: (§1)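 RAW264.7 cells received compound (5–20 µM) or vehicle with LPS 25 ng/mL for 4 h. Phospho-ERK1/2, SAPK/JNK, p38 and Akt were immunoblotted against a GAPDH loading control. Akt phosphorylation was quantified by band intensity, mean ± SEM, n = 4, versus 0.02% DMSO cells.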

[2] = biological target: RAC-alpha serine/threonine-protein kinase (Mus musculus) (UniProt P31750); test: Inhibition of LPS-stimulated AKT phosphorylation in mouse RAW264.7 cells at 5 to 20 uM pretreated for 1 hr followed by LPS stimulation and measured after 4 hrs by Western blot analysis; assay type: cell-based; in short: as §1
RAW264.7 [3] = test: Inhibition of LPS-stimulated SAPK/JNK phosphorylation in mouse RAW264.7 cells at 5 to 20 uM pretreated for 1 hr followed by LPS stimulation and measured after 4 hrs by Western blot analysis; assay type: cell-based; in short: as §1
[4] = biological target: MAP kinase p38 (Mus musculus) (UniProt P47811+O08911+Q9WUI1+Q9Z1B7); test: Inhibition of LPS-stimulated p38 MAPK phosphorylation in mouse RAW264.7 cells at 5 to 20 uM pretreated for 1 hr followed by LPS stimulation and measured after 4 hrs by Western blot analysis; assay type: cell-based; in short: as §1
Mus musculus [5] = species: Mus musculus; test: Inhibition of LPS-stimulated NFkappaB activation in mouse RAW blue cells assessed as reduction in SEAP protein expression at 0.1 to 20 uM pretreated for 1 hr followed by LPS stimulation and measured after 24 hrs by reporter gene assay; assay type: cell-based
In short: (§2)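 RAW-Blue NF-κB–SEAP reporter cells were pretreated for 1 h with compound (0.1–20 µM), dexamethasone 1 µM or DMSO vehicle, then given LPS 25 ng/mL for 24 h. SEAP activity in the supernatant was read with LPS-treated 0.02% DMSO cells set as 100%. Mean ± SEM, n = 4.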

[6] = biological target: Transcription factor p65 (Mus musculus) (UniProt Q04207); test: Effect on total p65 NFkappaB subunit protein level in mouse RAW264.7 cells at 5 to 20 uM pretreated for 1 hr followed by LPS stimulation and measured after 4 hrs by Western blot analysis; assay type: cell-based
In short: (§3)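 Whole-cell lysates from RAW264.7 cells given compound (5–20 µM) or vehicle and LPS 25 ng/mL for 4 h. Phosphorylated and total p65 were immunoblotted and bands quantified densitometrically. Mean ± SEM, n = 4, compared with 0.02% DMSO cells.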

RAW264.7 [7] = test: Anti-inflammatory activity in mouse RAW264.7 cells assessed as inhibition of LPS-induced IL-6 production at 1 uM pretreated for 1 hr followed by LPS stimulation and measured after 18 hrs by ELISA relative to control; assay type: functional; parameters: scale not given: the % may be the effect or the level left
In short: (§4)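 DMSO stocks (100 mM) were tested at 0.1, 1, 5 and 20 µM on LPS-stimulated RAW264.7 cells, with dexamethasone 1 µM as positive control. Secreted TNF-α or IL-6 was normalized to the percentage of viable LPS-stimulated cells at each concentration. Mean of three separate experiments, each in triplicate.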

RAW264.7 [8] = test: Anti-inflammatory activity in mouse RAW264.7 cells assessed as inhibition of LPS-induced TNFalpha production at 1 uM pretreated for 1 hr followed by LPS stimulation and measured after 18 hrs by ELISA relative to control; assay type: functional; parameters: scale not given: the % may be the effect or the level left; in short: as §4
RAW264.7 [9] = test: Anti-inflammatory activity in mouse RAW264.7 cells assessed as inhibition of LPS-induced IL-6 production at 0.1 uM pretreated for 1 hr followed by LPS stimulation and measured after 18 hrs by ELISA relative to control; assay type: functional; parameters: scale not given: the % may be the effect or the level left; in short: as §4
[10] = biological target: Transcription factor p65 (Mus musculus) (UniProt Q04207); test: Inhibition of LPS-stimulated NFkappaB activation in mouse RAW264.7 cells assessed as blockade of p65 NFkappaB nuclear translocation at 20 uM pretreated for 1 hr followed by LPS stimulation and measured after 4 hrs by Western blot analysis; assay type: cell-based
In short: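 After compound at 20 µM or vehicle with LPS 25 ng/mL for 4 h, cytoplasmic and nuclear fractions were blotted for p65. TBP (nuclear) and GAPDH (cytoplasmic) served as loading controls. Nuclear p65 was quantified by band intensity, mean ± SEM, n = 4.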

RAW264.7 [11] = test: Anti-inflammatory activity in mouse RAW264.7 cells assessed as inhibition of LPS-induced IL-6 mRNA expression pretreated for 1 hr followed by LPS stimulation and measured after 4 hrs by RT-PCR analysis; assay type: functional, cell-based
In short: (§5)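 RAW264.7 cells were exposed to compound (1, 5, 20 µM), dexamethasone 1 µM or 0.02% DMSO vehicle, then stimulated with LPS 25 ng/mL for 4 h. Total RNA was isolated and analysed by real-time PCR. mRNA was normalized to β-actin and expressed relative to unstimulated control cells. Mean ± SEM, n = 4.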

RAW264.7 [12] = test: Anti-inflammatory activity in mouse RAW264.7 cells assessed as inhibition of LPS-induced TNFalpha production at 20 uM pretreated for 1 hr followed by LPS stimulation and measured after 18 hrs by ELISA relative to control; assay type: functional; parameters: scale not given: the % may be the effect or the level left; in short: as §4
[13] = biological target: Transcription factor p65 (Mus musculus) (UniProt Q04207); test: Effect on p65 subunit NFkappaB phosphorylation in mouse RAW264.7 cells at 5 to 20 uM pretreated for 1 hr followed by LPS stimulation and measured after 4 hrs by Western blot analysis; assay type: cell-based; in short: as §3
Mus musculus [14] = species: Mus musculus; test: Inhibition of LPS-stimulated NFkappaB activation in mouse RAW blue cells assessed as reduction in SEAP protein expression pretreated for 1 hr followed by LPS stimulation and measured after 24 hrs by reporter gene assay; assay type: cell-based; in short: as §2
RAW264.7 [15] = test: Anti-inflammatory activity against mouse RAW264.7 cells assessed as inhibition of LPS-stimulated NO production pretreated for 1 hr followed by LPS stimulation and measured after 24 hrs by Griess reagent based assay; assay type: functional, cell-based
RAW264.7 [16] = test: Anti-inflammatory activity in mouse RAW264.7 cells assessed as inhibition of LPS-induced TNF-alpha mRNA expression pretreated for 1 hr followed by LPS stimulation and measured after 4 hrs by RT-PCR analysis; assay type: functional, cell-based; in short: as §5
[17] = Cytotoxicity against mouse RAW264.7 cells assessed as cell viability at 1 uM incubated for 18 hrs by celltiter-glo luminescent assay relative to control; assay type: cell-based; conditions: read-out: Activity
In short: (§6)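 Non-stimulated RAW264.7 cells were exposed to 0.1, 1, 5 and 20 µM compound from 100 mM DMSO stocks. Percent viability is the mean of three separate experiments with triplicate samples.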

RAW264.7 [18] = test: Anti-inflammatory activity in mouse RAW264.7 cells assessed as inhibition of LPS-induced TNFalpha production at 0.1 uM pretreated for 1 hr followed by LPS stimulation and measured after 18 hrs by ELISA relative to control; assay type: functional; parameters: scale not given: the % may be the effect or the level left; in short: as §4
RAW264.7 [19] = test: Anti-inflammatory activity in mouse RAW264.7 cells assessed as inhibition of LPS-induced TNFalpha production at 5 uM pretreated for 1 hr followed by LPS stimulation and measured after 18 hrs by ELISA relative to control; assay type: functional; parameters: scale not given: the % may be the effect or the level left; in short: as §4
RAW264.7 [20] = test: Anti-inflammatory activity in mouse RAW264.7 cells assessed as inhibition of LPS-induced IL-1beta mRNA expression pretreated for 1 hr followed by LPS stimulation and measured after 4 hrs by RT-PCR analysis; assay type: functional, cell-based; in short: as §5
[21] = Cytotoxicity against mouse RAW264.7 cells assessed as cell viability at 20 uM incubated for 18 hrs by celltiter-glo luminescent assay relative to control; assay type: cell-based; conditions: read-out: Activity; in short: as §6
[22] = biological target: RAC-alpha serine/threonine-protein kinase (Mus musculus) (UniProt P31750); test: Inhibition of LPS-stimulated AKT phosphorylation in mouse RAW264.7 cells pretreated for 1 hr followed by LPS stimulation and measured after 4 hrs by Western blot analysis; assay type: cell-based; in short: as §1
RAW264.7 [23] = test: Anti-inflammatory activity in mouse RAW264.7 cells assessed as inhibition of LPS-induced iNOS mRNA expression pretreated for 1 hr followed by LPS stimulation and measured after 4 hrs by RT-PCR analysis; assay type: functional, cell-based; in short: as §5
RAW264.7 [24] = test: Anti-inflammatory activity in mouse RAW264.7 cells assessed as inhibition of LPS-induced IL-6 production at 5 uM pretreated for 1 hr followed by LPS stimulation and measured after 18 hrs by ELISA relative to control; assay type: functional; parameters: scale not given: the % may be the effect or the level left; in short: as §4
[25] = Cytotoxicity against mouse RAW264.7 cells assessed as cell viability at 5 uM incubated for 18 hrs by celltiter-glo luminescent assay relative to control; assay type: cell-based; conditions: read-out: Activity; in short: as §6
RAW264.7 [26] = test: Anti-inflammatory activity in mouse RAW264.7 cells assessed as inhibition of LPS-induced IL-6 production at 20 uM pretreated for 1 hr followed by LPS stimulation and measured after 18 hrs by ELISA relative to control; assay type: functional; parameters: scale not given: the % may be the effect or the level left; in short: as §4
[27] = Cytotoxicity against mouse RAW264.7 cells assessed as cell viability at 0.1 uM incubated for 18 hrs by celltiter-glo luminescent assay relative to control; assay type: cell-based; conditions: read-out: Activity; in short: as §6
RAW264.7 [28] = test: Anti-inflammatory activity in mouse RAW264.7 cells assessed as inhibition of LPS-induced MCP-1 mRNA expression pretreated for 1 hr followed by LPS stimulation and measured after 4 hrs by RT-PCR analysis; assay type: functional, cell-based; in short: as §5

Sequence of Transcription factor p65 (Mus musculus) (Q04207 whole entry): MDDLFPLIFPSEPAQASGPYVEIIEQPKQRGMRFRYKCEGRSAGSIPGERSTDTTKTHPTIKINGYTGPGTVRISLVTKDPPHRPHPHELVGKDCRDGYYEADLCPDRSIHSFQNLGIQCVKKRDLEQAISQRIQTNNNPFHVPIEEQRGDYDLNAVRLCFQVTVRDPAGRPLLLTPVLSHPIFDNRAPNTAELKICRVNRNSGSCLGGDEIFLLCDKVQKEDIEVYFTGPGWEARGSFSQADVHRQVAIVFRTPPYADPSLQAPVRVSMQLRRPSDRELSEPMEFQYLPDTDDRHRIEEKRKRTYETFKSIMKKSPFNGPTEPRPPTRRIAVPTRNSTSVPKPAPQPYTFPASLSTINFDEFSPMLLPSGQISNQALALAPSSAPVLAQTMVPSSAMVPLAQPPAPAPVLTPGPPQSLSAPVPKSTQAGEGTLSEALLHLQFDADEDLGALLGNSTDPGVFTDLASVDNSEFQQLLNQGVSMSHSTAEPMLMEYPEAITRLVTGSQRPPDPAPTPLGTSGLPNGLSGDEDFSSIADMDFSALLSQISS
Sequence of RAC-alpha serine/threonine-protein kinase (Mus musculus) (P31750 whole entry): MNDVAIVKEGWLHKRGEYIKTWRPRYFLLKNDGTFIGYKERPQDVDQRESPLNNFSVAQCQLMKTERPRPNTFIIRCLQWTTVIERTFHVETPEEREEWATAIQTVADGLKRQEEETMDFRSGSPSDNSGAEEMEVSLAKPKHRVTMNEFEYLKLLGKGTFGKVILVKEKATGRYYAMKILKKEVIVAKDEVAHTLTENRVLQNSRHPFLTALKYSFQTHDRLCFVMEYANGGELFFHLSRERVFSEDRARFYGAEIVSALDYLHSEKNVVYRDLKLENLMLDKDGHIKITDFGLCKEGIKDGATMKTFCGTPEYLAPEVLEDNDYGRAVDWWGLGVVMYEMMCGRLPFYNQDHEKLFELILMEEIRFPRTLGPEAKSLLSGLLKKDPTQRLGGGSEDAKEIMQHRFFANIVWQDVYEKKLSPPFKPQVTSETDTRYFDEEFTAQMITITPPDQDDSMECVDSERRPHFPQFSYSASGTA
Sequence of Mitogen-activated protein kinase 1 and 3 (ERK2 and ERK1) (Mus musculus) (P63085 whole entry, looked up): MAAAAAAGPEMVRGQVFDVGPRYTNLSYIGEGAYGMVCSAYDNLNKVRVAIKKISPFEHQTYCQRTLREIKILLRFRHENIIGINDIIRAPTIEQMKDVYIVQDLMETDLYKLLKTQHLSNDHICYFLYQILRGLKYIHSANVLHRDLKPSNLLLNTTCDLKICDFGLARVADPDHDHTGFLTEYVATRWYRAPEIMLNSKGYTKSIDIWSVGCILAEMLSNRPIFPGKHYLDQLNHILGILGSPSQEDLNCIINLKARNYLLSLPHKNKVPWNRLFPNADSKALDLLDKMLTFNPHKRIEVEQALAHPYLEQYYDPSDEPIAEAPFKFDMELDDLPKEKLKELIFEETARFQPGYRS
Sequence of Mitogen-activated protein kinase 1 and 3 (ERK2 and ERK1) (Mus musculus) (Q63844 whole entry, looked up): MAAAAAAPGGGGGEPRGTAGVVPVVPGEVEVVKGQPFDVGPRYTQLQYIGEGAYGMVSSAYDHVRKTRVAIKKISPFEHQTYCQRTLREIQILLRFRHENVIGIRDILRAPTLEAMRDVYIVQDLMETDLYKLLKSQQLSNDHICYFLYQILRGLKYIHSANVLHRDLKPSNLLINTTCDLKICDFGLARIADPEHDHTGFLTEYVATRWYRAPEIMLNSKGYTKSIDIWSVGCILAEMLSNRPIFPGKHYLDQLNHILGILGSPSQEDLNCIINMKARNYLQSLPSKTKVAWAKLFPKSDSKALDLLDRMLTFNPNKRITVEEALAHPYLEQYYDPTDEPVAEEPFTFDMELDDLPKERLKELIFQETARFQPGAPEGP

| Structure (SMILES) | inhibition [1] | inhibition (RAW264.7 [3]) | inhibition [4] | Activity (RAW264.7 [7]) | Activity (RAW264.7 [8]) | Activity (RAW264.7 [9]) | Activity (RAW264.7 [12]) | viability at 18 h, 1 µM [17] | Activity (RAW264.7 [18]) | Activity (RAW264.7 [19]) | viability at 18 h, 20 µM [21] | Activity (RAW264.7 [24]) | viability at 18 h, 5 µM [25] | Activity (RAW264.7 [26]) | viability at 18 h, 0.1 µM [27] | further results |
| --- | --- | --- | --- | --- | --- | --- | --- | --- | --- | --- | --- | --- | --- | --- | --- | --- |
| C=C1CC[C@@H]2[C@](C)(CO)[C@H](O)CC[C@@]2(C)[C@@H]1C/C=C1/C(=O)OC[C@H]1O | Active | Active | Active |  |  |  |  |  |  |  |  |  |  |  |  | inhibition [2]: Active; inhibition (Mus musculus [5]): inactive |
| C=C1CC[C@H]2C(C)(C)CCC[C@]2(C)[C@H]1C/C=C1/C(=O)OC[C@H]1O | inactive | inactive | inactive | 68.1% | 63.4% | 99.2% | 1.7% | 95.6% | 99.3% | 19.2% | 53.7% | 40% | 82.7% | 10.8% | 103% | Activity [6]: inactive; inhibition [10]: Active; inhibition (RAW264.7 [11]): Dose-dependent effect; Activity [13]: inactive; inhibition (Mus musculus [14]): Dose-dependent effect; IC50 (RAW264.7 [15]): 3.91 µM; inhibition (RAW264.7 [15]): Dose-dependent effect; inhibition (RAW264.7 [16]): Dose-dependent effect; inhibition (RAW264.7 [20]): Dose-dependent effect; inhibition [22]: Dose-dependent effect; inhibition (RAW264.7 [23]): Dose-dependent effect; inhibition (RAW264.7 [28]): Dose-dependent effect |
| C=C1CC[C@H]2C(C)(C)CCC[C@]2(C)[C@H]1C/C=C1\CC(O)OC1=O (stereo partly specified) |  |  |  | 82.4% | 89.6% | 99.1% | 71.1% | 92.7% | 100.2% | 81.9% | 79% | 64% | 86.3% | 59.4% | 102% |  |
| C=C1CC[C@H]2C(C)(C)CCC[C@]2(C)[C@H]1C[C@H](O)[C@H]1C(=O)OC[C@H]1O |  |  |  | 101.7% | 108.6% | 104.6% | 86.8% | 106% | 111.1% | 109.5% | 98.3% | 104.3% | 107% | 71.8% | 108% |  |
